# Assays:
# Oryza sativa [1] = assay: Phytotoxicity against Oryza sativa (rice); type: organism-based; conditions: in vivo
# Oryza sativa [2] = assay: Phytotoxicity against three to four-leaf stage japonica Oryza sativa (rice) under field condition by foliar application method; type: organism-based; conditions: in vivo
# Pontederia vaginalis [3] = assay: Post-emergence herbicidal activity against three-leaf stage Monochoria vaginalis under field condition by water injection treatment method; type: functional
# Outline: (§1)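 Field trials: water-injected treatment applied to transplanted japonica rice and to weeds at the three-leaf stage, under rice-growing conditions in several countries.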
# Oryza sativa [4] = assay: Phytotoxicity against two to three-leaf stage indica Oryza sativa (rice) under field condition by foliar application method; type: organism-based; conditions: in vivo
# Stellaria media = assay: Post-emergence herbicidal activity against Stellaria media compound treated as foliar application measured after 2 weeks; type: functional
# Outline: (§2)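 Greenhouse post-emergence foliar screen in 64 cm² pots. Seed treatments were used on some species to aid germination. Plants were grown 7–21 days at 23–29 °C day/22–28 °C night under a 15 h photoperiod. Sprayed at 2–12 cm height and the 1–4 true leaf stage.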
# Echinochloa crus-galli [5] = assay: Post-emergence herbicidal activity against three-leaf stage Echinochloa crus-galli (barnyard grass) under green-house condition by water injection treatment method; type: functional
# Outline: (§3)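 Greenhouse paddy test. Seed was sown on saturated Metro Mix, covered with about 0.5 cm mix and held 48 h dark at 30 °C, 95% RH; about 15 d from seed soaking to treatment. Treatment solution was injected into the water. Rates were set per pot surface area, with serial rates made by halving the volume delivered. Held at 16 h day length, 29 °C.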
# Fallopia convolvulus = assay: Post-emergence herbicidal activity against Fallopia convolvulus compound treated as foliar application measured after 2 weeks; type: functional; outline: as §2
# Ipomoea = assay: Post-emergence herbicidal activity against Ipomoea spp. compound treated as foliar application measured after 2 weeks; type: functional; outline: as §2
# Avena fatua = assay: Post-emergence herbicidal activity against Avena fatua compound treated as foliar application measured after 2 weeks; type: functional; outline: as §2
# Oryza sativa [6] = assay: Phytotoxicity against three-leaf stage Oryza sativa (rice) under green-house condition by water injection treatment method; type: organism-based; outline: as §3
# Helianthus = assay: Post-emergence herbicidal activity against Helianthus spp. compound treated as foliar application measured after 2 weeks; type: functional; outline: as §2
# Datura stramonium = assay: Post-emergence herbicidal activity against Datura stramonium compound treated as foliar application measured after 2 weeks; type: functional; outline: as §2
# [7] = tested on: Schoenoplectiella juncoides; assay: Post-emergence herbicidal activity against three-leaf stage Schoenoplectiella juncoides under green-house condition by water injection treatment method; type: functional; outline: as §3
# Pontederia vaginalis [8] = assay: Post-emergence herbicidal activity against three-leaf stage Monochoria vaginalis under green-house condition by water injection treatment method; type: functional; outline: as §3
# Echinochloa crus-galli [9] = assay: Post-emergence herbicidal activity against 2-3-leaf stage Echinochloa crus-galli (barnyard grass) under field condition by foliar application method; type: functional
# Amaranthus retroflexus = assay: Post-emergence herbicidal activity against Amaranthus retroflexus compound treated as foliar application measured after 2 weeks; type: functional; outline: as §2
# Echinochloa crus-galli [10] = assay: Post-emergence herbicidal activity against three-leaf stage Echinochloa crus-galli (barnyard grass) under field condition by water injection treatment method; type: functional; outline: as §1
# Cyperus difformis = assay: Post-emergence herbicidal activity against three-leaf stage Cyperus difformis under green-house condition by water injection treatment method; type: functional; outline: as §3
# Veronica hederifolia = assay: Post-emergence herbicidal activity against Veronica hederifolia compound treated as foliar application measured after 2 weeks; type: functional; outline: as §2
# Sesbania herbacea = assay: Post-emergence herbicidal activity against three to four-leaf stage Sesbania herbacea under field condition by foliar application method; type: functional
# Ipomoea hederacea = assay: Post-emergence herbicidal activity against Ipomoea hederacea (ivy-leaved morning glory) compound treated as foliar application measured after 2 weeks; type: functional; outline: as §2
# Echinochloa crus-galli [11] = assay: Post-emergence herbicidal activity against 3-4-leaf stage Echinochloa crus-galli (barnyard grass) under field condition by foliar application method; type: functional
# Abutilon theophrasti = assay: Post-emergence herbicidal activity against Abutilon theophrasti (velvetleaf) compound treated as foliar application measured after 2 weeks; type: functional; outline: as §2
# Xanthium strumarium = assay: Post-emergence herbicidal activity against Xanthium strumarium (cocklebur) compound treated as foliar application measured after 2 weeks; type: functional; outline: as §2
# Digitaria sanguinalis = assay: Post-emergence herbicidal activity against Digitaria sanguinalis (hairy crabgrass) compound treated as foliar application measured after 2 weeks; type: functional; outline: as §2
# Alopecurus = assay: Post-emergence herbicidal activity against Alopecurus spp. compound treated as foliar application measured after 2 weeks; type: functional; outline: as §2
# Oryza sativa [12] = assay: Phytotoxicity against three-leaf stage Oryza sativa (rice) under field condition by water injection treatment method; type: organism-based; outline: as §1
# Echinochloa crus-galli [13] = assay: Post-emergence herbicidal activity against Echinochloa crus-galli (barnyard grass) compound treated as foliar application measured after 2 weeks; type: functional; outline: as §2
# [14] = tested on: Schoenoplectiella juncoides; assay: Post-emergence herbicidal activity against two to three-leaf stage Schoenoplectiella juncoides under field condition by foliar application method; type: functional
# Chenopodium album = assay: Post-emergence herbicidal activity against Chenopodium album compound treated as foliar application measured after 2 weeks; type: functional; outline: as §2
# Sorghum halepense = assay: Post-emergence herbicidal activity against Sorghum halepense (Johnson grass) compound treated as foliar application measured after 2 weeks; type: functional; outline: as §2
# [15] = tested on: Schoenoplectiella juncoides; assay: Post-emergence herbicidal activity against three-leaf stage Schoenoplectiella juncoides under field condition by water injection treatment method; type: functional; outline: as §1
# Setaria faberi = assay: Post-emergence herbicidal activity against Setaria faberi (Giant Foxtail) compound treated as foliar application measured after 2 weeks; type: functional; outline: as §2
structure (smiles),measurement,setting,value
COc1cnc(OC)n2nc(NS(=O)(=O)c3c(OCCF)cccc3C(F)(F)F)nc12,GR20,Oryza sativa [1],250 ppm
same,GR10,Oryza sativa [2],12 gAi/ha
same,GR80,Pontederia vaginalis [3],4.4 gAi/ha
same,GR10,Oryza sativa [4],> 70 gAi/ha
same,GR80,Stellaria media,6 ppm
same,GR80,Echinochloa crus-galli [5],10 gAi/ha
same,GR80,Fallopia convolvulus,6 ppm
same,GR80,Ipomoea,6 ppm
same,GR80,Avena fatua,66 ppm
same,GR20,Oryza sativa [6],14 gAi/ha
same,GR80,Helianthus,6 ppm
same,GR80,Datura stramonium,6 ppm
same,GR80,[7],9 gAi/ha
same,GR80,Pontederia vaginalis [8],5.2 gAi/ha
same,GR80,Echinochloa crus-galli [9],5 gAi/ha
same,GR80,Amaranthus retroflexus,6 ppm
same,GR80,Echinochloa crus-galli [10],19 gAi/ha
same,GR80,Cyperus difformis,8 gAi/ha
same,GR80,Veronica hederifolia,6 ppm
same,GR80,Sesbania herbacea,10 gAi/ha
same,GR80,Ipomoea hederacea,6 ppm
same,GR80,Echinochloa crus-galli [11],12 gAi/ha
same,GR80,Abutilon theophrasti,6 ppm
same,GR80,Xanthium strumarium,6 ppm
same,GR80,Digitaria sanguinalis,66 ppm
same,GR80,Alopecurus,66 ppm
same,GR10,Oryza sativa [12],8 gAi/ha
same,GR80,Echinochloa crus-galli [13],1 ppm
same,GR80,[14],4 gAi/ha
same,GR80,Chenopodium album,6 ppm
same,GR80,Sorghum halepense,66 ppm
same,GR80,[15],5 gAi/ha
same,GR80,Setaria faberi,66 ppm
